# Experimental data from different studies.
# pIC50: −log10 of the molar value.
# KDR: Vascular endothelial growth factor receptor 2 (KDR, Homo sapiens, UniProt P35968)
# Histone acetyltransferase KAT6B: Histone acetyltransferase KAT6B (Homo sapiens, UniProt Q8WYB5)
# Trpm7 F924W: Transient receptor potential cation channel subfamily M member 7 (Trpm7, Mus musculus, UniProt Q923J1, F924W)
# PIK3CB: Phosphatidylinositol 4,5-bisphosphate 3-kinase catalytic subunit beta isoform (PIK3CB, Homo sapiens, UniProt P42338)
# DNA polymerase catalytic subunit: DNA polymerase catalytic subunit (Human cytomegalovirus, UniProt P08546)
# PIK3CA: Phosphatidylinositol 4,5-bisphosphate 3-kinase catalytic subunit alpha isoform (PIK3CA, Homo sapiens, UniProt P42336)
# NOX5: NADPH oxidase 5 (NOX5, Homo sapiens, UniProt Q96PH1)
Compound,target,test,setting,pIC50
COc1ccc2[nH]c(C(=O)Nc3nc(CC(=O)O)cs3)cc2c1,KDR,"enzyme activity, inhibitor, ELISA",,6.04
Cc1cc(Br)cc2oc(C(=O)NS(=O)(=O)c3ccccc3-c3ccccc3)cc12,Histone acetyltransferase KAT6B,"enzyme activity, inhibitor, TR-FRET",,6.82
O=c1oc(-c2cccnc2)nc2ccccc12,"Cathepsin G (CTSG, Homo sapiens, UniProt P08311)","enzyme activity, inhibitor, absorbance",pH 7.4,5.31
CCOc1cccc(-c2ccccc2)c1S(=O)(=O)NC(=O)c1cc2c(C)cc(OC)cc2o1,Histone acetyltransferase KAT6B,"enzyme activity, inhibitor, TR-FRET",,7.29
c1ccc2c(c1)CCC[C@H]2Nc1nc2ccccc2[nH]1,Trpm7 F924W,calcium signal,,5.29
Cc1nc(N(C)c2ccc3c(c2)/C(=C/c2ccccc2Cl)C(=O)N3C)c2ccccc2n1,PIK3CB,"enzyme activity, inhibitor, ADP detection",,6.93
COc1cc(C)c2cc(C(=O)NS(=O)(=O)c3ccc(Cl)cc3)oc2c1,Histone acetyltransferase KAT6B,"enzyme activity, inhibitor, TR-FRET",,6.63
COc1cc2ncnc(N(C)c3ccc4c(c3)/C(=C/c3cccc(Cl)c3)C(=O)N4C)c2cc1OC,PIK3CB,"enzyme activity, inhibitor, ADP detection",,6.99
O=C(/C=C/c1ccc(O)c2oc(-c3ccc(O)c(O)c3)cc12)O[C@H](Cc1ccc(O)c(O)c1)C(=O)O,"YTH domain-containing protein 1 (Homo sapiens, UniProt Q96MU7)","ligand displacement, FP",,4.54
CC(=O)Nc1ccc(Oc2nnc(-c3ccc(Cl)cc3)c3ccccc23)cc1,KDR,"cell-free assay, inhibitor",,6.26
Cc1nc(Nc2ccc3c(c2)/C(=C/c2ccccc2Cl)C(=O)N3)c2ccccc2n1,PIK3CB,"enzyme activity, inhibitor, ADP detection",,7.04
CC1(C)CN(C(=O)Cn2c(=O)c(C(=O)NCc3ccc(Cl)cc3)cc3nccnc32)C1,DNA polymerase catalytic subunit,"enzyme activity, inhibitor",,5.65
COc1cc2ncnc(Nc3ccc4c(c3)/C(=C/c3cccc(Cl)c3)C(=O)N4C)c2cc1OC,PIK3CA,"enzyme activity, inhibitor, ADP detection",,6.92
Cc1coc2c1C(=O)C(=O)c1c-2ccc2c1CCCC2(C)C,NOX5,"enzyme activity, inhibitor",,5.72
CCOc1ccccc1S(=O)(=O)NC(=O)c1cc2c(OC)cc(OC)cc2o1,Histone acetyltransferase KAT6B,"enzyme activity, inhibitor, TR-FRET",,6.51
Cc1nc(Nc2ccc3c(c2)C(C)(C)C(=O)N3C)c2ccccc2n1,PIK3CA,"enzyme activity, inhibitor, ADP detection",,6.78
CC(=NNC(=O)c1ccncc1)c1ccc(Nc2nnc(-c3ccc(Cl)cc3)c3ccccc23)cc1,KDR,"cell-free assay, inhibitor",,6.83
Cc1nc(Nc2ccc3c(c2)C(C)(C)C(=O)N3)c2ccccc2n1,PIK3CB,"enzyme activity, inhibitor, ADP detection",,6.82
CCCc1c(-c2ccccc2)nn(-c2ccccn2)c1O,NOX5,"enzyme activity, inhibitor",,5.66
CN(C)C(=O)CN1CCN(c2cnc3c(cc(C(=O)NCc4ccc(Cl)cc4)c(=O)n3CC(=O)N3CC(C)(F)C3)n2)C1=O,DNA polymerase catalytic subunit,"enzyme activity, inhibitor",,6.48
O=C(NS(=O)(=O)c1ccccc1-c1ccccc1)c1cc2ccc(OCCO)cc2o1,Histone acetyltransferase KAT6B,"enzyme activity, inhibitor, TR-FRET",,5.23
Cc1nc(Nc2ccc3c(c2)CC(=O)N3)c2ccccc2n1,PIK3CA,"enzyme activity, inhibitor, ADP detection",,7.25
C[C@H]1COC2=C1C(=O)C(=O)c1c2ccc2c1CCCC2(C)C,NOX5,"enzyme activity, inhibitor",,5.37
CCOc1ccc2cc(C(=O)NS(=O)(=O)c3ccccc3-c3ccccc3)oc2c1,Histone acetyltransferase KAT6B,"enzyme activity, inhibitor, TR-FRET",,5.52
Cc1nc(Nc2ccc3c(c2)/C(=C/c2ccccc2C)C(=O)N3)c2ccccc2n1,PIK3CA,"enzyme activity, inhibitor, ADP detection",,7.34
COc1cc(C)c2cc(C(=O)NS(=O)(=O)c3ccc(C)cc3-c3ccccc3)oc2c1,Histone acetyltransferase KAT6B,"enzyme activity, inhibitor, TR-FRET",,7.39
N#Cc1ccc(COC[C@H]2O[C@@H](n3c(NCc4ccc(Cl)c(Cl)c4)nc4c(N)ncnc43)[C@H](O)[C@@H]2O)cc1,Trpm7 F924W,calcium signal,,5.25
